Assay results: ChEMBL document CHEMBL1811845, “Modulation of GABAA-receptors by honokiol and derivatives: subtype selectivity and structure-activity relationship” (J Med Chem, 2011)

What was measured:
[1] = biological target: T1, GABA-A receptor; GABA-A site (alpha1/beta2 interface) (Homo sapiens) (UniProt P14867+P47870); test: Modulation of GABA Aalpha1beta2 receptor expressed in Xenopus laevis oocytes assessed as potentiation of GABA-induced chloride current at holding potential -70 mV by two-microelectrode voltage clamp technique relative to GABA; format: cell-based; settings: Oocyte
Summary of the method: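 Oocytes were injected with α1, α2, α3 or α5 plus β2 cRNA at a 1:1 ratio and stored at 18 °C in ND96, pH 7.4. Enhancement was (I(GABA+compound)/IGABA)−1, and concentration-response data were Hill-fitted for EC50 and nH. Matched DMSO was ≤0.3%.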

[2] = biological target: T2, GABA-A receptor; GABA-A site (alpha1/beta2 interface) (Homo sapiens, UniProt P14867+P47870); test: Modulation of GABA Aalpha1beta2 receptor expressed in Xenopus laevis oocytes assessed as potentiation of GABA-induced chloride current at holding potential -70 mV by two-microelectrode voltage clamp technique; format: cell-based, Oocyte
T2 sequence (P14867 whole entry): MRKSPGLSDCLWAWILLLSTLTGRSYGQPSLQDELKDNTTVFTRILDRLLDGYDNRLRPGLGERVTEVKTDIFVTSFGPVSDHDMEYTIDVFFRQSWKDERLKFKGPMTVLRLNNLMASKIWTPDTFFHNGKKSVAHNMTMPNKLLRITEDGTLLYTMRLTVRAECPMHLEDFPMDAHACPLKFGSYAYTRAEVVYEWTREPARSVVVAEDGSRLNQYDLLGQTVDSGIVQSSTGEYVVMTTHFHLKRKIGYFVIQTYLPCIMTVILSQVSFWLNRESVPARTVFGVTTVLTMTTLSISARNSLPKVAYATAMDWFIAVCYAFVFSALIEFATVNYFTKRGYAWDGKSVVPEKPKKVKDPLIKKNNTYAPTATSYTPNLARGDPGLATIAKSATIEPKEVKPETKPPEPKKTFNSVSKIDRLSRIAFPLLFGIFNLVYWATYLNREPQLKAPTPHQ
T2 sequence (P47870 whole entry): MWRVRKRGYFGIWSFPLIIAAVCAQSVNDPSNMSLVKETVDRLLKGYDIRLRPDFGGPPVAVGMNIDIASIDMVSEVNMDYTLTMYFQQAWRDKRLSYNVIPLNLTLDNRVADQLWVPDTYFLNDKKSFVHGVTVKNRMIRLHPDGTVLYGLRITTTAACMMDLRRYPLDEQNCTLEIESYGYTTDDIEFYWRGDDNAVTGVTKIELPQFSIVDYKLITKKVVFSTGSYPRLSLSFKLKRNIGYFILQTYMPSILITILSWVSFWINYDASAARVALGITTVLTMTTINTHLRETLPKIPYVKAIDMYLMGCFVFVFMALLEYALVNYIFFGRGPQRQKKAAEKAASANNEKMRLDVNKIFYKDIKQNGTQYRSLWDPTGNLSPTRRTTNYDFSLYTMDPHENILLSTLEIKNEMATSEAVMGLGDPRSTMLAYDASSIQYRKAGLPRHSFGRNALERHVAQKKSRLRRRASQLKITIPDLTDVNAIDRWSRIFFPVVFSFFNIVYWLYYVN
Summary of the method: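 Stage V–VI Xenopus oocytes, defolliculated with 2 mg/mL collagenase, injected with α(1, 2, 3 or 5) and β2 cRNAs mixed 1:1, then kept at 18 °C in ND96 (pH 7.4). Enhancement = I(GABA+compound)/IGABA − 1. Curves were Hill-fitted for EC50. Bath DMSO was at most 0.3%, matched in controls.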

[3] = biological target: T1, GABA-A receptor; GABA-A site (alpha1/beta2 interface) (Homo sapiens); test: Modulation of GABA Aalpha1beta2 receptor expressed in Xenopus laevis oocytes assessed as potentiation of GABA-induced chloride current at holding potential -70 mV at 30 uM by two-microelectrode voltage clamp technique relative to GABA; format: cell-based; settings: Oocyte
Summary of the method: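 Single-concentration screen at 30 μM on α1β2 receptors (cRNA 1:1) in Xenopus oocytes. Enhancement was (I(GABA+compound)/IGABA)−1. DMSO was matched in control and test solutions, maximum 0.3% in the bath.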

[4] = Octanol-water partition coefficient, log P of the compound; format: physicochemical

| Compound | Smax [1] | EC50 [2] | Activity [3] | logP ([4]; read-out: logP) | logP [4] |
| --- | --- | --- | --- | --- | --- |
| COc1ccc(-c2cc(CCO)ccc2O)cc1CCO | 177% | 105 µM | 15% | 2.72 |  |
| C=CCc1cc(-c2ccc(O)c(CC=C)c2)ccc1O | 110% | 23.7 µM | 73% | 5.16 |  |
| C=CCc1ccc(O)c(-c2ccc(OCC)c(CC=C)c2)c1 | 865% | 59.9 µM | 345% | 5.77 |  |
| C=CCc1ccc(O)c(-c2cc(CC=C)ccc2O)c1 [MAGNOLOL] | 963% | 36.8 µM | 357% | 5.16 |  |
| C=CCc1ccc(OC2CC2)c(-c2ccc(OCCC)c(CC=C)c2)c1 | 608% | 22 µM | 339% | 6.38 |  |
| C=CCc1ccc(O)c(-c2ccc(OC)c(CC(C)Br)c2)c1 (stereo unspecified) | 952% | 16.9 µM | 589% | 5.99 |  |
| C=CCc1cc(NCC)c(O)c(-c2ccc(OC)c(CC=C)c2)c1 | 2290% | 7.7 µM | 2140% | 5.45 |  |
| C=CCc1ccc(O)c(-c2ccc(OC)c(/C=C\C)c2)c1 | 1000% | 19.7 µM | 605% | 5.45 |  |
| C=CCc1ccc(OCC)c(-c2ccc(O)c(CC=C)c2)c1 | 1400% | 14.3 µM | 1080% | 5.77 |  |
| COc1ccc(-c2cc(CC(C)O)ccc2O)cc1CC(C)O (stereo unspecified) | 161% | 34.2 µM | 68% | 3.64 |  |
| COc1ccc(-c2cc(CC(O)CO)ccc2O)cc1CC(O)CO (stereo unspecified) |  |  | 4% | 1.57 |  |
| C=CCc1ccc(OCCC)c(-c2ccc(O)c(CC=C)c2)c1 | 145% | 14.8 µM | 93% | 6.38 |  |
| CCCCC=CCc1ccc(O)c(-c2ccc(OC)c(CC=CCCCC)c2)c1 (mixture of isomers) |  | 2 µM | -2% | 8.36 |  |
| CCCc1ccc(O)c(-c2ccc(OC)c(CCC)c2)c1 | 1440% | 12.7 µM | 1060% | 6.01 |  |
| C=CCc1cccc(-c2cccc(CC=C)c2O)c1O | 148% | 35.2 µM | 53% | 5.09 |  |
| C=CCc1ccc(OCCCCC)c(-c2ccc(O)c(CC=C)c2)c1 |  |  | 13% | 7.27 |  |

Next, values leading:

| Smax [1] | EC50 [2] | Activity [3] | logP ([4]; read-out: logP) | logP [4] | Compound |
| --- | --- | --- | --- | --- | --- |
| 2710% | 12.4 µM | 2180% | 4.79 |  | C=CCc1cc(N)c(O)c(-c2ccc(OC)c(CC=C)c2)c1 |
|  |  | 22% | 7.6 |  | C=CCc1ccc(OCCC)c(-c2ccc(OCCC)c(CC=C)c2)c1 |
| 326% | 18.5 µM | 215% | 5.38 |  | C=CCc1cc(-c2ccc(OC)c(CC=C)c2)c(O)c(N(C)C)c1 |
|  |  | 1% |  | 9.37 | C=CCc1ccc(OCCCCC)c(-c2ccc(OCCCCC)c(CC=C)c2)c1 |
|  |  | 7% | 6.06 |  | C=CCc1cc(-c2ccc(OC)c(CC=C)c2)c(O)c(N(CC)CC)c1 |
| 2030% | 9.3 µM | 1840% | 5.11 |  | C=CCc1cc(NC)c(O)c(-c2ccc(OC)c(CC=C)c2)c1 |
|  |  | 28% | 7.27 |  | C=CCc1ccc(O)c(-c2ccc(OCCCCC)c(CC=C)c2)c1 |
|  |  | 14% | 6.37 |  | C=CCc1ccc(OCC)c(-c2ccc(OCC)c(CC=C)c2)c1 |
| 2800% | 54.3 µM | 687% | 5.43 |  | C=CCc1ccc(O)c(-c2cc(CC=C)ccc2OC)c1 |
| 368% | 42.1 µM | 110% | 5.69 |  | C=CCc1ccc(OC)c(-c2ccc(OC)c(CC=C)c2)c1 |
| 227% | 25 µM | 120% | 5.4 |  | C=CCc1cc(-c2ccc(OC)c(CC=C)c2)c(O)c([N+](=O)[O-])c1 |
| 1340% | 8.4 µM | 1230% | 5.99 |  | C=CCc1cc(-c2cc(CC(C)Br)ccc2O)ccc1OC (stereo unspecified) |
| 1530% | 27.2 µM | 822% | 5.43 |  | C=CCc1ccc(O)c(-c2ccc(OC)c(CC=C)c2)c1 [METHYLHONOKIOL] |
